Reference: ChEMBL document CHEMBL4014308, “Amphiphilic Tobramycin-Lysine Conjugates Sensitize Multidrug Resistant Gram-Negative Bacteria to Rifampicin and Minocycline” (J Med Chem, 2017)
Active and inactive are the calls of the source. No cut-off for these calls is given here.

Tests used:
Format in all cases: functional
[1] = tested on: Staphylococcus epidermidis; assay: Antibacterial activity against methicillin-susceptible Staphylococcus epidermidis isolate CANWARD-2008 81388 after 18 hrs by microtiter dilution assay; details: isolate CANWARD-2008 81388, 18 h
Summary of the method: (§1)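 Broth microdilution following CLSI guidelines. An overnight culture was adjusted to 0.5 McFarland in saline, then diluted 1:50 in Mueller-Hinton broth. This inoculum was added in equal volume to 2-fold serial dilutions of agent in MHB and incubated 18 h at 37 °C. MIC was the lowest concentration with no visible growth.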

Streptococcus pneumoniae = assay: Antibacterial activity against Streptococcus pneumoniae ATCC 49619 after 18 hrs by microtiter dilution assay; details: ATCC 49619, 18 h
Summary of the method: (§2)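 Broth microdilution per CLSI. Overnight culture adjusted to 0.5 McFarland in saline, diluted 1:50 in Mueller-Hinton broth, and added to an equal volume of 2-fold serial compound dilutions in MHB. Incubated 18 h at 37 °C. MIC taken as the lowest concentration with no visible growth.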

Pseudomonas aeruginosa [2] = assay: Antibacterial activity against Pseudomonas aeruginosa ATCC 27853 after 18 hrs by microtiter dilution assay; details: ATCC 27853, 18 h; summary of the method: as §2
Pseudomonas aeruginosa [3] = assay: Antibacterial activity against gentamicin/tobramycin-resistant Pseudomonas aeruginosa isolate CANWARD-2011 96846 after 18 hrs by microtiter dilution assay; details: isolate CANWARD-2011 96846, 18 h; summary of the method: as §1
Pseudomonas aeruginosa [4] = assay: Synergistic antibacterial activity against Pseudomonas aeruginosa PAO1 after 18 hrs in presence of chloramphen by checkerboard assay; details: PAO1, 18 h
Summary of the method: (§3)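 Checkerboard in MHB: antibiotic diluted along one axis and adjuvant along the other (10 × 7 matrix). Inoculum was a 1:50 dilution in MHB of a 0.5 McFarland saline suspension; incubated 18 h at 37 °C. Each FIC = concentration in the no-growth well divided by the MIC alone; FIC index = sum of both FICs. ≤0.5 synergy, 0.5–4 no interaction, ≥4 antagonism.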

Pseudomonas aeruginosa [5] = assay: Synergistic antibacterial activity against Pseudomonas aeruginosa PAO1 after 18 hrs in presence of colistin by checkerboard assay; details: PAO1, 18 h; summary of the method: as §3
Pseudomonas aeruginosa [6] = assay: Potentiation of novobiocin-induced antibacterial activity against Pseudomonas aeruginosa PAO1 at 4 ug/ml after 18 hrs by checkerboard assay
Pseudomonas aeruginosa [7] = assay: Potentiation of minocycline-induced antibacterial activity against multidrug/extremely drug-resistant/colistin-susceptible Pseudomonas aeruginosa isolate 100036 at 4 ug/ml after 18 hrs by checkerboard assay
Summary of the method: (§4)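 Checkerboard in Mueller-Hinton broth: antibiotic serially diluted along one axis and adjuvant along the other (10 × 7 matrix). Inoculum from a 0.5 McFarland saline suspension diluted 1:50 in MHB; 18 h at 37 °C, then plate read. MIC is the lowest concentration with no growth. FIC of each agent is its concentration in a no-growth well divided by its MIC alone; FIC index is the sum of both. FIC index ≤0.5 counts as synergy.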

Pseudomonas aeruginosa [8] = assay: Potentiation of rifampicin-induced antibacterial activity against multidrug/extremely drug-resistant/colistin-susceptible Pseudomonas aeruginosa isolate 101885 at 4 ug/ml after 18 hrs by checkerboard assay; summary of the method: as §4
Pseudomonas aeruginosa [9] = assay: Potentiation of minocycline-induced antibacterial activity against multidrug/extremely drug-resistant/colistin-susceptible Pseudomonas aeruginosa isolate P259-96918 assessed as fold reduction in minocycline MIC at 4 ug/ml after 18 hrs by checkerboard assay relative to control
Summary of the method: (§5)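 Checkerboard in Mueller-Hinton broth, 10 × 7 matrix, with the adjuvant held at 4 µg/mL. Inoculum from a 0.5 McFarland suspension diluted 1:50; 18 h at 37 °C. Antibiotic MIC (lowest concentration with no growth) with adjuvant is compared with the antibiotic MIC alone, giving a fold reduction.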

Pseudomonas aeruginosa [10] = assay: Potentiation of rifampicin-induced antibacterial activity against multidrug/extremely drug-resistant/colistin-susceptible Pseudomonas aeruginosa isolate P259-96918 assessed as fold reduction in rifampicin MIC at 4 ug/ml after 18 hrs by checkerboard assay relative to control; summary of the method: as §5
Pseudomonas aeruginosa [11] = assay: Potentiation of minocycline-induced antibacterial activity against multidrug/extremely drug-resistant/colistin-susceptible Pseudomonas aeruginosa isolate P264-104354 assessed as fold reduction in minocycline MIC at 4 ug/ml after 18 hrs by checkerboard assay relative to control; summary of the method: as §5
Pseudomonas aeruginosa [12] = assay: Potentiation of minocycline-induced antibacterial activity against multidrug/extremely drug-resistant/colistin-resistant Pseudomonas aeruginosa isolate 91433 assessed as fold reduction in minocycline MIC at 4 ug/ml after 18 hrs by checkerboard assay relative to control; summary of the method: as §5
Pseudomonas aeruginosa [13] = assay: Potentiation of minocycline-induced antibacterial activity against multidrug/extremely drug-resistant/colistin-resistant Pseudomonas aeruginosa isolate 91433 at 4 ug/ml after 18 hrs by checkerboard assay; summary of the method: as §4
Pseudomonas aeruginosa [14] = assay: Potentiation of rifampicin-induced antibacterial activity against multidrug/extremely drug-resistant/colistin-resistant Pseudomonas aeruginosa isolate 91433 at 4 ug/ml after 18 hrs by checkerboard assay; summary of the method: as §4
Pseudomonas aeruginosa [15] = assay: Potentiation of minocycline-induced antibacterial activity against multidrug/extremely drug-resistant/colistin-resistant Pseudomonas aeruginosa isolate 101243 at 4 ug/ml after 18 hrs by checkerboard assay; summary of the method: as §4
Klebsiella pneumoniae = assay: Antibacterial activity against multidrug-resistant Klebsiella pneumoniae 116381 after 18 hrs by microtiter dilution assay; details: Klebsiella pneumoniae, 116381, 18 h; summary of the method: as §1
Acinetobacter baumannii [16] = assay: Synergistic antibacterial activity against multidrug-resistant Acinetobacter baumannii AB031 after 18 hrs in presence of rifampicin by checkerboard assay; details: AB031, 18 h
Summary of the method: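 Checkerboard in MHB with a 10 × 7 matrix: antibiotic serially diluted along one axis, adjuvant along the other. Inoculum was a 1:50 dilution of a 0.5 McFarland suspension, incubated 18 h at 37 °C and read on a plate reader. Each FIC is the concentration in a no-growth well divided by the MIC alone; FIC index is their sum, with ≤0.5 taken as synergy.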

Acinetobacter baumannii [17] = assay: Potentiation of minocycline-induced antibacterial activity against multidrug-resistant Acinetobacter baumannii AB031 at 4 ug/ml after 18 hrs by checkerboard assay; summary of the method: as §4
Acinetobacter baumannii [18] = assay: Potentiation of rifampicin-induced antibacterial activity against multidrug-resistant Acinetobacter baumannii AB031 at 4 ug/ml after 18 hrs by checkerboard assay; summary of the method: as §4
Pseudomonas aeruginosa [19] = assay: Potentiation of minocycline-induced antibacterial activity against Pseudomonas aeruginosa PAO1 after 25 serial passages at 0.125 times MIC by microtiter dilution assay
Summary of the method: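 Sequential passaging of wild-type PAO1 with single drugs or drug combinations. MIC was tested in MHB for 18 h. Cells from the well at half the MIC were adjusted to 0.5 McFarland in saline, diluted 1:50 in fresh MHB and used for the next MIC test. This was repeated for 25 passages, and the fold change in MIC was plotted against passage number.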

Pseudomonas aeruginosa [20] = assay: Potentiation of minocycline-induced antibacterial activity against multidrug/extremely drug-resistant/colistin-susceptible Pseudomonas aeruginosa isolate P262-101856 infected in Galleria mellonella assessed as mortality at 12.5 to 37.5 mg/kg after 24 hrs relative to control
Summary of the method: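 Galleria mellonella larvae (~250 mg, used within 7 days), 15 per group, injected with 10 µL XDR P. aeruginosa P262 suspension (1.0×10^3 CFU/mL in PBS). At 2 h, a single 10 µL injection of combination at 12.5 + 12.5, 25 + 25 or 37.5 + 37.5 mg/kg; PBS vehicle control. Kept at 37 °C and survival scored over 24 h.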

## Cl.Cl.Cl.Cl.Cl.Cl.Cl.NCCCC[C@H](N)C(=O)N(CCCCCCCCCCCCO[C@@H]1[C@@H](O[C@H]2O[C@H](CO)[C@@H](O)[C@H](N)[C@H]2O)[C@H](N)C[C@H](N)[C@H]1O[C@H]1O[C@H](CN)[C@@H](O)C[C@H]1N)Cc1c2ccccc2c(Cl)c2ccccc12
[1]
  MIC: 2 µg/mL
Streptococcus pneumoniae
  MIC: 32 µg/mL
Pseudomonas aeruginosa [2]
  MIC: 32 µg/mL
Pseudomonas aeruginosa [3]
  MIC: 32 µg/mL
Pseudomonas aeruginosa [4]
  MIC: 4 µg/mL
Pseudomonas aeruginosa [5]
  MIC: 1 µg/mL
Pseudomonas aeruginosa [6]
  fractional inhibitory concentration index (FICI): 0.071
Pseudomonas aeruginosa [7]
  fractional inhibitory concentration index (FICI): 0.094
Pseudomonas aeruginosa [8]
  fractional inhibitory concentration index (FICI): 0.094
Pseudomonas aeruginosa [9]
  fold change (FC): 64
Pseudomonas aeruginosa [10]
  fold change (FC): 256
Pseudomonas aeruginosa [11]
  fold change (FC): 128
Pseudomonas aeruginosa [12]
  fold change (FC): 128
Pseudomonas aeruginosa [13]
  fractional inhibitory concentration index (FICI): 0.266
Pseudomonas aeruginosa [14]
  fractional inhibitory concentration index (FICI): 0.5
Pseudomonas aeruginosa [15]
  fractional inhibitory concentration index (FICI): 0.281
Klebsiella pneumoniae
  MIC: 256 µg/mL
Acinetobacter baumannii [16]
  MIC: 1 µg/mL
Acinetobacter baumannii [17]
  fractional inhibitory concentration index (FICI): 0.625
Acinetobacter baumannii [18]
  fractional inhibitory concentration index (FICI): 0.09
Pseudomonas aeruginosa [19]
  Activity: Active
Pseudomonas aeruginosa [20]
  mortality: 100%
